Results collected from several papers.
Sample: plasma
Route: oral

Structure (SMILES)	test system	setting	bioavailability [%]
CC(/C=C/C=C(\C)C(=O)O)=C\C=C\C=C(C)\C=C\C=C(/C)C(=O)O	female Wistar rat	20 mg/kg	55 to 66
N#C[C@@]12C[C@@H]1[C@@H](n1cnc3c(N[C@@H](C4CCC4)C4CC4)nc(I)nc31)[C@H](O)[C@@H]2O	male Wistar rat	1 mg/kg	7.18
O=C1CC[C@H](N2Cc3cc(N4CCN(CC5CCN(c6ccc([C@@H]7c8ccc(O)cc8CC[C@@H]7c7ccccc7)cc6)CC5)CC4)ccc3C2=O)C(=O)N1	female Sprague-Dawley rat	20 mg/kg	24.2
O=C(C=Cc1ccccc1)Nc1cc(-c2ccnc(N3CCC(O)CC3)c2)ccn1	female Sprague-Dawley rat	50 mg/kg	~38.5
CC1(CN)CCN(c2cnc3c(Sc4ccncc4Cl)n[nH]c3n2)CC1	male Sprague-Dawley rat	10 mg/kg	42.5
CC(=O)CC(=O)C1CC(C)C(=O)C1=O (stereo not shown)	male Sprague-Dawley rat	100 mg/kg	100
Nc1ccc(/C=C/C(=O)NCc2cc3cc(-c4ccc(C(=O)N5CCC(F)(F)CC5)cc4)cc(-c4ccc(F)cc4)c3o2)cn1	rat	3 mg/kg	19.6
CN1Cc2c(N)cccc2C(=O)N1C1CCC(=O)NC1=O (stereo not shown)	male Sprague-Dawley rat	3 mg/kg	82.5
CC(=Nc1ccc(N=Cc2cnccn2)cc1)N(C)C	male Sprague-Dawley rat	200 mg/kg	12
Cc1c(C(=O)O)ccc2c3n(nc12)[C@@H]1[C@H](C3)N(CC2CC2)[C@@]2(C(=O)Nc3cc(Cl)ccc32)[C@H]1c1cccc(Cl)c1F	male rat	2 mg/kg	55
